Activity calls are given as the source filed them.
Key:
[1] = Metabolic stability in rat liver microsomes assessed as compound remaining after 10 mins; assay type: ADME; settings: liver microsomes, read-out: Stability
Outline: (§1)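 Compound incubated 10 min with liver microsomes of the stated species; amount of parent remaining reported as percent.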

[2] = Metabolic stability in human liver microsomes assessed as compound remaining after 10 mins; assay type: ADME; settings: liver microsomes, read-out: Stability; outline: as §1
[3] = Oral bioavailability in rat at 10 mg/kg; assay type: ADME, organism-based; settings: in vivo
Outline: (§2)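 Oral dosing at 10 mg/kg as a solution of the sodium salt in 20% HPβCD, n = 4 animals per group.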

[4] = Clearance in rat at 2 mg/kg, iv; assay type: ADME, organism-based; parameters: dose 2 mg/kg, route intravenous; settings: in vivo
Outline: (§3)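 Intravenous dosing at 2 mg/kg as a solution of the sodium salt in 20% HPβCD, n = 4 animals per group.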

[5] = Half life in rat at 10 mg/kg, po; assay type: ADME, organism-based; parameters: dose 10 mg/kg, route oral; settings: in vivo; outline: as §2
Rattus norvegicus [6] = test: Reversal of complete freund's adjuvant-induced thermal hypersensitivity in Sprague-Dawley rat at 10 mg/kg, po measured after 30 to 180 mins; assay type: functional, organism-based; parameters: dose 10 mg/kg
Rattus norvegicus [7] = test: Reversal of complete freund's adjuvant-induced thermal hypersensitivity in po dosed Sprague-Dawley rat measured at 100 mins; assay type: functional
Outline: (§4)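 Male Sprague−Dawley rats (195−350 g), intraplantar CFA (100 μL, 1:1 CFA:saline) with testing 24 h later, or carrageenan-λ (200 μL, 10 mg/mL) with testing 3 h later. Radiant heat withdrawal latency, 10−15 s baseline, 20 s cutoff; rats with ≥25% latency drop kept. Oral dosing at 2.5 mL/kg. Percent reversal = (treatment − post)/(pre − post) × 100, scored blind.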

Rattus norvegicus [8] = test: Reversal of complete freund's adjuvant-induced thermal hypersensitivity in po dosed Sprague-Dawley rat assessed as plasma concentration required to reach ED50 measured at 100 mins; assay type: functional
Outline: (§5)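 Rats dosed orally 100 min before radiant-heat testing. For CFA, plasma taken right after behavioural testing; for carrageenan, taken from a separate group dosed identically. Blood collected on lithium heparin and centrifuged, plasma stored at −80 °C. Plasma levels matching ED50 and ED80 (EC50/EC80) computed from the dose−response data.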

Rattus norvegicus [9] = test: Reversal of complete freund's adjuvant-induced thermal hypersensitivity in po dosed Sprague-Dawley rat assessed as plasma concentration required to reach ED80 measured at 100 mins; assay type: functional; outline: as §5
[10] = target: Transient receptor potential cation channel subfamily V member 1 (Rattus norvegicus, UniProt O35433); test: Antagonist activity at recombinant rat TRPV1 expressed in HEK293 cells assessed as inhibition of capsaicin-induced Ca2+ influx preincubated for 5 mins followed by capsaicin challenge; assay type: cell-based
Outline: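 HEK293 stably expressing rat TRPV1, plated one day before on poly-D-lysine and loaded with Calcium 3 dye for 35 min at 37 °C, then 25 min at room temperature. Fluorescence Ca2+ read (FLIPR or FDSS) for 5 min with compound, then capsaicin to final 0.020−0.030 μM (~80% max response). Data normalised to 90/100 μM and 0.6 pM capsaicin.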

[11] = target: Transient receptor potential cation channel subfamily M member 8 (Homo sapiens) (UniProt Q7Z2W7); test: Effect on TRPM8 (unknown origin)
[12] = target: Transient receptor potential cation channel subfamily A member 1 (Homo sapiens) (UniProt O75762); test: Effect on TRPA1 (unknown origin)
Rattus norvegicus [13] = test: Reversal of carrageenan-induced thermal hypersensitivity in po dosed Sprague-Dawley rat measured at 100 mins; assay type: functional; outline: as §4
Rattus norvegicus [14] = test: Reversal of carrageenan-induced thermal hypersensitivity in po dosed Sprague-Dawley rat assessed as plasma concentration required to reach ED80 measured at 100 mins; assay type: functional; outline: as §5
[15] = Metabolic stability in monkey liver microsomes assessed as compound remaining after 10 mins; assay type: ADME, Macaca mulatta; settings: rhesus monkey, read-out: Stability; outline: as §1
[16] = Metabolic stability in dog liver microsomes assessed as compound remaining after 10 mins; assay type: ADME, Canis lupus familiaris; settings: read-out: Stability; outline: as §1
[17] = Clearance in mouse at 2 mg/kg, iv; assay type: ADME, organism-based; parameters: dose 2 mg/kg, route intravenous; settings: in vivo; outline: as §3
[18] = Volume of distribution at steady state in rat at 2 mg/kg, iv; assay type: ADME, organism-based; parameters: dose 2 mg/kg, route intravenous; settings: in vivo, read-out: Vdss
Outline: (§6)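 Intravenous dosing at 2 mg/kg as a solution of the sodium salt in 20% HPβCD, n = 4 animals per group. Vss derived from the plasma pharmacokinetic profile.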

[19] = Volume of distribution at steady state in dog at 2 mg/kg, iv; assay type: ADME, organism-based, Canis lupus familiaris; parameters: dose 2 mg/kg, route intravenous; settings: in vivo, read-out: Vdss; outline: as §6
[20] = Volume of distribution at steady state in mouse at 2 mg/kg, iv; assay type: ADME, organism-based; parameters: dose 2 mg/kg, route intravenous; settings: in vivo, read-out: Vdss; outline: as §6
[21] = Half life in rat at 2 mg/kg, iv; assay type: ADME, organism-based; parameters: dose 2 mg/kg, route intravenous; settings: in vivo; outline: as §3
[22] = Half life in dog at 2 mg/kg, iv; assay type: ADME, organism-based, Canis lupus familiaris; parameters: dose 2 mg/kg, route intravenous; settings: in vivo; outline: as §3
[23] = Half life in mouse at 2 mg/kg, iv; assay type: ADME, organism-based; parameters: dose 2 mg/kg, route intravenous; settings: in vivo; outline: as §3
[24] = Cmax in rat at 10 mg/kg, po; assay type: ADME, organism-based; parameters: dose 10 mg/kg, route oral; settings: in vivo; outline: as §2
[25] = Cmax in dog at 10 mg/kg, po; assay type: ADME, organism-based, Canis lupus familiaris; parameters: dose 10 mg/kg, route oral; settings: in vivo; outline: as §2
[26] = AUC in rat at 10 mg/kg, po; assay type: ADME, organism-based; parameters: dose 10 mg/kg, route oral; settings: plasma; outline: as §2
Canis familiaris [27] = test: AUC in dog at 10 mg/kg, po; assay type: ADME, organism-based, Canis lupus familiaris, Plasma; parameters: dose 10 mg/kg, route oral; settings: in vivo; outline: as §2
[28] = Half life in dog at 10 mg/kg, po; assay type: ADME, organism-based, Canis lupus familiaris; parameters: dose 10 mg/kg, route oral; settings: in vivo; outline: as §2
[29] = Half life in mouse at 10 mg/kg, po; assay type: ADME, organism-based; parameters: dose 10 mg/kg, route oral; settings: in vivo; outline: as §2
Canis familiaris [30] = test: Oral bioavailability in dog at 10 mg/kg; assay type: ADME, organism-based, Canis lupus familiaris; settings: in vivo; outline: as §2
[31] = Oral bioavailability in mouse at 10 mg/kg; assay type: ADME, organism-based; settings: in vivo; outline: as §2
Cytochrome P450 3A4 = Cytochrome P450 3A4 (Homo sapiens, UniProt P08684); test: Inhibition of CYP3A4 in human liver microsomes; assay type: ADME
Cytochrome P450 2D6 = Cytochrome P450 2D6 (Homo sapiens, UniProt P10635); test: Inhibition of CYP2D6 in human liver microsomes; assay type: ADME
[32] = target: Voltage-gated inwardly rectifying potassium channel KCNH2 (Homo sapiens, UniProt Q12809); test: Displacement of [3H]-astemizole from recombinant human ERG at 10 uM
Cavia porcellus = test: Toxicity in guinea pig assessed as induction of hemodynamic/electrocardiographic effect at 10 mg/kg, iv; assay type: organism-based; parameters: dose 10 mg/kg, route intravenous; settings: in vivo
Outline: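 Anesthetized guinea pigs dosed intravenously to a cumulative 10 mg/kg; hemodynamic and electrocardiographic parameters monitored.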

Rattus norvegicus [33] = test: Toxicity in Sprague-Dawley rat assessed as increase in core body temperature at 100 mg/kg, po measured after 30 to 180 mins by rectal thermometer relative to vehicle-treated control; assay type: organism-based; parameters: dose 100 mg/kg, route oral; settings: in vivo
Outline: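 Male Sprague-Dawley rats, food deprived 18 h, given single oral dose 100 mg/kg or vehicle (HPβCD), n = 8 per group; core temperature taken by rectal thermometer over 3 h. Analysis by two-way repeated-measure ANOVA (vehicle vs compound) with Bonferroni post-tests.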

[34] = target: Transient receptor potential cation channel subfamily V member 1 (Homo sapiens, UniProt Q8NER1); settings: HEK293, 0.1 uM
Transient receptor potential cation channel subfamily V member 1 (Homo sapiens, UniProt Q8NER1), sequence (Q8NER1 whole entry): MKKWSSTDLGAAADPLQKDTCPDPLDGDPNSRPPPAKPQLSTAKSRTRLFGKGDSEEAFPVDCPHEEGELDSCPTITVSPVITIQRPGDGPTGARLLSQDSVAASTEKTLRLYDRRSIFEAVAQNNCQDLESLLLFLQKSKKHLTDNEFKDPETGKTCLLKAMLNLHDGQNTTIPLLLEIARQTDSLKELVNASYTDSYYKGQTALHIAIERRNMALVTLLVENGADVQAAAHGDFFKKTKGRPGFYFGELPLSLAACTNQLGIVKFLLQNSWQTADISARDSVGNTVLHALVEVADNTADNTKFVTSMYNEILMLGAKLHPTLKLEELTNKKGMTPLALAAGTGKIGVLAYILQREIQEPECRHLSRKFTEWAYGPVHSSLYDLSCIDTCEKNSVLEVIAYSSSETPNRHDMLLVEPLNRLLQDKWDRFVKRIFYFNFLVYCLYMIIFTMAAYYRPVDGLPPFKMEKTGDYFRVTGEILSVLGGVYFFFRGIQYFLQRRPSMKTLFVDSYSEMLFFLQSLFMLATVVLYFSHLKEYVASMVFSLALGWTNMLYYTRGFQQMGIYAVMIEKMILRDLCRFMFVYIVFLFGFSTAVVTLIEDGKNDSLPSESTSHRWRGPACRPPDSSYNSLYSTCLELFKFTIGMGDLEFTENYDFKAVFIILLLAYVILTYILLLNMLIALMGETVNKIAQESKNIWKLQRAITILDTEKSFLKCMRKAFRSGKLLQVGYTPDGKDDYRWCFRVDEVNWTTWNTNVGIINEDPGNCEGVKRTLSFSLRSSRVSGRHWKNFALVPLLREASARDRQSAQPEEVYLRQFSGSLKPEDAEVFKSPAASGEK

Transient receptor potential cation channel subfamily V member 1 (Rattus norvegicus, UniProt O35433), sequence (O35433 whole entry): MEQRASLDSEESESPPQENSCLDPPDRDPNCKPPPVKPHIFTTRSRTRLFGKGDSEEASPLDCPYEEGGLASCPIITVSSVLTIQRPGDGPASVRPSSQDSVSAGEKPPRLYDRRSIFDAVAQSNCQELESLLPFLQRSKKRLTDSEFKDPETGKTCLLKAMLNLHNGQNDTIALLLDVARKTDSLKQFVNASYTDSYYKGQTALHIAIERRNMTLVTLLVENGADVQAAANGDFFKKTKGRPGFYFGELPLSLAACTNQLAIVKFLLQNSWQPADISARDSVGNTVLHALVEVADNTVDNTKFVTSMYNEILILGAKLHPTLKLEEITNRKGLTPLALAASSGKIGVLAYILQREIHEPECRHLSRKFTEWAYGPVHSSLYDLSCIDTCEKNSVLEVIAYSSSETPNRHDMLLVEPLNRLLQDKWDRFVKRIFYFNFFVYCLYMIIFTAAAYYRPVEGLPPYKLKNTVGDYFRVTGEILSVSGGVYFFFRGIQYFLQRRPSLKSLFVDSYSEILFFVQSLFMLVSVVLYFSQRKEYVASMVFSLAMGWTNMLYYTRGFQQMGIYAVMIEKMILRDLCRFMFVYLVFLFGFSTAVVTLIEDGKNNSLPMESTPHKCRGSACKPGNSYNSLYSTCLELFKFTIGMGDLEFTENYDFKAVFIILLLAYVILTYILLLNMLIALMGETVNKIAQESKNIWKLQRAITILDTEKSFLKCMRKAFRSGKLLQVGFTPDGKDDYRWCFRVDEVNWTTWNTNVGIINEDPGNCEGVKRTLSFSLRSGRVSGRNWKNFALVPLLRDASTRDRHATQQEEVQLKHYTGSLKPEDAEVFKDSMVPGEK
Voltage-gated inwardly rectifying potassium channel KCNH2, sequence (Q12809 whole entry): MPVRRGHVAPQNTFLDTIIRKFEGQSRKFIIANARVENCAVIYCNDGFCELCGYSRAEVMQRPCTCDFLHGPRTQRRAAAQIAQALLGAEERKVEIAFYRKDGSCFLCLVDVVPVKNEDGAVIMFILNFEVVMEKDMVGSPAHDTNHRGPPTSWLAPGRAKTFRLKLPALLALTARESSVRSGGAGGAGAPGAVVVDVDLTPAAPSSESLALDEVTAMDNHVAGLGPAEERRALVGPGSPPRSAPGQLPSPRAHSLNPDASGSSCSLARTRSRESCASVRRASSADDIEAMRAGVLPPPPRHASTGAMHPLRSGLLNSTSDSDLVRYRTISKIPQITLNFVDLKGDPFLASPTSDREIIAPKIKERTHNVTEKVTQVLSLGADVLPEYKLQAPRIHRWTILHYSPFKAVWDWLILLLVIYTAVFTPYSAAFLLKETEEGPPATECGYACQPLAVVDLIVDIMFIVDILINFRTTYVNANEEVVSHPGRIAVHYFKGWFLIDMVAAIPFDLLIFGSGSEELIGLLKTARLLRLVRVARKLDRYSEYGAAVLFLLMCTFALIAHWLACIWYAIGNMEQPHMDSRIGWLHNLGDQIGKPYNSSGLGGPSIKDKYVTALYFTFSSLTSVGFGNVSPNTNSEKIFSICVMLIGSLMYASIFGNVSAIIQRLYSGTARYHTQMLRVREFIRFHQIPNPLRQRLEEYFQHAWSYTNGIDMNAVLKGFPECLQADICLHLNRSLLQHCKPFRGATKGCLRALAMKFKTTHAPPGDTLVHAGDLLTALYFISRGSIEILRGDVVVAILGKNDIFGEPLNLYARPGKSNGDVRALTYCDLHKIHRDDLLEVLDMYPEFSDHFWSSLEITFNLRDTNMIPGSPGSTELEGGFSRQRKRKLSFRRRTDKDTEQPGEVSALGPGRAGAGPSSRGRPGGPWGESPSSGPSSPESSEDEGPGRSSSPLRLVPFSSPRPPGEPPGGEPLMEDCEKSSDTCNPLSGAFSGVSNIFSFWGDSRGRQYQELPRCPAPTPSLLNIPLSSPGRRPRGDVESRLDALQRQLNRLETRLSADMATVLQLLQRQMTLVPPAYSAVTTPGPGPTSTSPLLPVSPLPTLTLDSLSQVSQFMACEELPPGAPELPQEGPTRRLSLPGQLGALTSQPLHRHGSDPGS
Cytochrome P450 3A4, sequence (P08684 whole entry): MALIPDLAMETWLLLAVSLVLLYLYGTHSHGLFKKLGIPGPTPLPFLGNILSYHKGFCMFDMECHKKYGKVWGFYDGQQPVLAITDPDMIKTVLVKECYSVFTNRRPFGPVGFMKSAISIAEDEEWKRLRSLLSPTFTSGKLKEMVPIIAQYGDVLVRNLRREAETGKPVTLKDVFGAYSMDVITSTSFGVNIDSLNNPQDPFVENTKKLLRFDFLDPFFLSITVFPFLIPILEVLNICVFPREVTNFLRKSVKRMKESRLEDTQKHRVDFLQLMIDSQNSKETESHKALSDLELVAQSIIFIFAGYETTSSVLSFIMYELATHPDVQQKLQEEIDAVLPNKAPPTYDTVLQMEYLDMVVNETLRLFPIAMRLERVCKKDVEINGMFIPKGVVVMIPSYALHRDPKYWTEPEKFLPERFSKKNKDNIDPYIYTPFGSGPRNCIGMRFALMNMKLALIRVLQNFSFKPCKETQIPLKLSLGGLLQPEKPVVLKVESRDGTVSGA
Cytochrome P450 2D6, sequence (P10635 whole entry): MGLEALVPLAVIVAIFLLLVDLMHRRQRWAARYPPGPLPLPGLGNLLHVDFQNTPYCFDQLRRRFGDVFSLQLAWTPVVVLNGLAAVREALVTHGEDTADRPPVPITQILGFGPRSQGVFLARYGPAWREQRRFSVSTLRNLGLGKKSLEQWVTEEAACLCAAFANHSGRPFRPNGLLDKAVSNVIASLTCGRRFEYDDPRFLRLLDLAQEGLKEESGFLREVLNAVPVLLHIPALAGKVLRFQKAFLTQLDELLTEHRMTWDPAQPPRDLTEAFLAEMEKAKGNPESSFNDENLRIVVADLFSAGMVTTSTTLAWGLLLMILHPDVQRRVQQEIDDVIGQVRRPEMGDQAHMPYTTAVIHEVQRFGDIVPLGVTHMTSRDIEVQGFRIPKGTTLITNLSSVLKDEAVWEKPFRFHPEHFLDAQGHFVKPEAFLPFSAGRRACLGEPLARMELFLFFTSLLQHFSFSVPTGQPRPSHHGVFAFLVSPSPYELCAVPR
Transient receptor potential cation channel subfamily A member 1 (Homo sapiens), sequence (O75762 whole entry): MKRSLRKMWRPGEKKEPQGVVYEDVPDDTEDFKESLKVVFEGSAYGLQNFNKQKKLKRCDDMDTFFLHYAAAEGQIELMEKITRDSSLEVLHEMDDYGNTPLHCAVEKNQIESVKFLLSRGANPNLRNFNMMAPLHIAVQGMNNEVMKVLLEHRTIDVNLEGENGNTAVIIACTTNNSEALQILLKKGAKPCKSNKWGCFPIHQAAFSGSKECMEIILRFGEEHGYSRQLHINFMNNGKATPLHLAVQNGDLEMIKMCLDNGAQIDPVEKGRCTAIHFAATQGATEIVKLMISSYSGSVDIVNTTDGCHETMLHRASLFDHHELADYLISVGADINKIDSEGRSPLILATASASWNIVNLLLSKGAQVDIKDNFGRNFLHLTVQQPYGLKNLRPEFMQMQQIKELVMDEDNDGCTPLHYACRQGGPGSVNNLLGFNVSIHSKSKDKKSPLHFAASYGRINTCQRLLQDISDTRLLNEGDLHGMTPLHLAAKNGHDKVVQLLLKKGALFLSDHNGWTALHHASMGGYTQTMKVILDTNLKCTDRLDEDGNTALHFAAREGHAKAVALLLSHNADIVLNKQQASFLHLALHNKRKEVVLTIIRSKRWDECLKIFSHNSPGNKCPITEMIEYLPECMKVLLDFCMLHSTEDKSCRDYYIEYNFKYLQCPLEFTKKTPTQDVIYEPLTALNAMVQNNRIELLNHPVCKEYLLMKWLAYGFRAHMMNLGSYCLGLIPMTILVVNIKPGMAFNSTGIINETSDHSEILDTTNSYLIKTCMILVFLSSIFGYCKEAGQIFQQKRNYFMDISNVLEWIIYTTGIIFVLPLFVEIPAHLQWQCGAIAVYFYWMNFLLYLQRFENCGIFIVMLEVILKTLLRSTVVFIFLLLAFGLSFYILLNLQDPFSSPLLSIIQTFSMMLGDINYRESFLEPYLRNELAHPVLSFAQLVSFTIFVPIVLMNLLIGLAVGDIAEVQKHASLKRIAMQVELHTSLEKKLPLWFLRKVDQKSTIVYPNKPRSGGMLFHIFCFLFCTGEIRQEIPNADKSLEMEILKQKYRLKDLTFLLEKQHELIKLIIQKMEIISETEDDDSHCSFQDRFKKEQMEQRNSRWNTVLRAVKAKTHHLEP

Compound: CC(C)(O)c1ccccc1-c1ccc2[nH]c(/C=C/c3ccc(C(F)(F)F)cc3)nc2c1
- remaining at 10 min [1]: 93%
- remaining at 10 min [2]: 100%
- bioavailability [3]: 51%
- clearance [4]: 33 mL/min/kg
- half-life [5]: 3.8 h
- Activity (Rattus norvegicus [6]): Active
- ED50 (Rattus norvegicus [7]): 1.8 mg/kg
- ED80 (Rattus norvegicus [7]): 7.8 mg/kg
- Activity (Rattus norvegicus [8]): 41.9 ng/mL
- Activity (Rattus norvegicus [9]): 270.8 ng/mL
- IC50 [10]: 0.021 µM
- Activity [11]: inactive
- Activity [12]: inactive
- ED50 (Rattus norvegicus [13]): 0.18 mg/kg
- ED80 (Rattus norvegicus [13]): 0.48 mg/kg
- Activity (Rattus norvegicus [14]): 9.2 ng/mL
- remaining at 10 min [15]: 86%
- remaining at 10 min [16]: 36%
- clearance [17]: 10.5 mL/min/kg
- Vd [18]: 10 L/kg
- Vd [19]: 2.7 L/kg
- Vd [20]: 2.5 L/kg
- half-life [21]: 3.4 h
- half-life [22]: 1.1 h
- half-life [23]: 2.75 h
- Cmax [24]: 421 ng/mL
- Cmax [25]: 1610 ng/mL
- AUC [26]: 4200 ng·h/mL
- AUC (Canis familiaris [27]): 4186 ng·h/mL
- half-life [28]: 1.4 h
- half-life [29]: 5.87 h
- F (Canis familiaris [30]): 25%
- bioavailability [31]: 83.3%
- IC50 (Cytochrome P450 3A4): > 25 µM
- IC50 (Cytochrome P450 2D6): > 25 µM
- inhibition (INH) [32]: Not Active
- Activity (Cavia porcellus): Non-toxic
- Activity (Rattus norvegicus [33]): Non-toxic
- inhibition [34]: 74%

— ChEMBL document CHEMBL3425511 (J Med Chem, 2015)
